MrgX1 allo act – positive allosteric modulators of MrgX1, primary screen, HEK293 cells, Fluo-4 calcium flux; B-score at 10 µM; Mas-related G-protein coupled receptor member X1 (Homo sapiens), Q96LB2; AID 588675, 2011; FDSS; active compounds read high; actives 0.63% (n = 310,000);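 active means plate-corrected calcium response at least 3 library SD above typical, normal starting fluorescence, not activating the receptor alone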;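 further: compound read alongside a low EC10 to EC30 dose of BAM8-22 agonist; peak minus trough fluorescence over baseline measured at the second addition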
Target sequence (Q96LB2 whole entry, looked up): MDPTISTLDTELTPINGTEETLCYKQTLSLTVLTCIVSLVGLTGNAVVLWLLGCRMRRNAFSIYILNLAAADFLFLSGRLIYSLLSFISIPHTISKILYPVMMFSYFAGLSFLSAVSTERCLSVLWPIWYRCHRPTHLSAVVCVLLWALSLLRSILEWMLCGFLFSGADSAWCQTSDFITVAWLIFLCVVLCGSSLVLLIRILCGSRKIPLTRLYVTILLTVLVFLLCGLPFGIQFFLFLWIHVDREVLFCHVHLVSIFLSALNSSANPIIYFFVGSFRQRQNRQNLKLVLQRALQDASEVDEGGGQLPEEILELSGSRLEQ
MrgX1 agonist – agonists of human MrgX1 receptor, primary screen, HEK293 cells, Fluo-4 calcium flux; Mas-related G-protein coupled receptor member X1 (Homo sapiens), Q96LB2; Fluo-4 calcium fluorescence, agonist mode; active compounds read high; B-score at 10 µM; actives 0.44% (n = 310,000); AID 588627, 2011;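 active means calcium response B-score plate-corrected fluorescence ratio at least 3 library SD, with starting fluorescence B-score inside 5 SD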
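Material: MrgX1-expressing HEK293 cells; input: 15,000 cells per well; doses: test compound given as first of three sequential additions; schedule: overnight plating before 1 h dye loading; technique: Fluo-4 NW calcium-flux fluorescence, kinetic read; evaluation: baseline-normalised fluorescence change ratio, B-scored; control set: plate-wise positive and negative controls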
MrgX1 antag – antagonists of human MrgX1 receptor, primary screen, HEK293 cells, Fluo-4 calcium flux. B-score at 10 µM. AID 588676, 2011. BAM8-22 antagonism; active compounds read low. actives 1.3% (n = 310,000). Mas-related G-protein coupled receptor member X1 (Homo sapiens), Q96LB2;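 active means calcium-response B-score plate-corrected more than 3 library SD below zero, starting fluorescence within 5 deviations, no agonist response on first addition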;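 further: peak minus trough fluorescence over baseline after final BAM8-22 challenge near maximal dose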
RGS4 block – RGS4 inhibitors, primary screen, cell-based, HEK293 M3R inducible RGS4, calcium flux; Regulator of G-protein signaling 4 (Homo sapiens), P49798; Fluo-4 calcium flux; active compounds read high; triggered by carbachol at its EC20; B-score at 10 µM; actives 0.45% (n = 310,000); AID 463165, 2010;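 active means B-score, a plate-corrected calcium signal, over three deviations above library mean, with baseline fluorescence within five deviations of library mean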;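 further: RGS4 expression induced by doxycycline in cells with stable M3 receptor; B-score is computed from the integrated fluorescence ratio over baseline after carbachol; higher B-score means a larger calcium signal and so more RGS4 inhibition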
Target sequence (P49798 whole entry, looked up): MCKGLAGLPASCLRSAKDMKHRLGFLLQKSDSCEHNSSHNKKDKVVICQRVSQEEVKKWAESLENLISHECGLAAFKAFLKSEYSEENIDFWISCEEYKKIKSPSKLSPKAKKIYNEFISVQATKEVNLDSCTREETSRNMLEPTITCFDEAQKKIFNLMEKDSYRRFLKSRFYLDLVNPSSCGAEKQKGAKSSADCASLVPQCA
RGS4 act – RGS4 potentiators or activators, primary screen, cell-based, HEK293 M3R inducible RGS4, calcium flux; actives 0.92% (n = 310,000); carbachol calcium flux Fluo4; active compounds read low; B-score at 10 µM; AID 463111, 2010;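 active means B-score of the integrated calcium signal more than 4 SD below the library mean, with starting fluorescence not abnormally high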;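 further: negative B-score means reduced calcium response which marks RGS4 activation or potentiation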
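Test system: HEK293 cells with stable M3R and inducible RGS4; also added: carbachol at ECmax as muscarinic agonist stimulus; schedule: dye loading 30 min 37 °C, buffer rest 30 min RT; technique: kinetic calcium fluorescence imaging with Fluo4-AM dye, 2 µM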
MrgX1 ant reconf – MrgX1 receptor antagonists, duplicate retest, confirmation, HEK293 cells, Fluo-4 calcium flux. AID 602420, 2012. shares compounds with MrgX1 antag. BAM8-22 calcium flux; active compounds read low. actives 19% (n = 2,300). remaining BAM8-22 calcium response % of control (active compounds read low), % at 10 µM;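 active means remaining agonist calcium response no higher than 100% minus 3 SD of agonist-only control wells, with starting fluorescence near control levels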;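 further: agonist BAM8-22 given at a near maximal EC90 to ECmax level; peak minus minimum fluorescence divided by baseline after agonist addition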
HEK293 Ca flux – nonspecific calcium signal in parental HEK293, confirmation, counter-screen for MrgX1 antagonist project, parental HEK293 cells, Fluo-4 calcium flux | shares compounds with MrgX1 antag | Fluo-4 calcium fluorescence, FDSS | fluorescence ratio F(max-min)/F0 at 10 µM | actives 2% (n = 4,000);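 active means duplicate-averaged calcium fluorescence ratio at least three times the standard deviation of buffer wells, a nonspecific response in parental cells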
HEK293 Ca counter – calcium response in parental HEK293 cells, primary screen, counter-screen for MrgX1 allosteric activator project, cell-based, Fluo-4 calcium flux, duplicate | shares compounds with MrgX1 antag | Fluo-4 fluorescence ratio; active compounds read high | fluorescence ratio F(max-min)/F0 at 10 µM | actives 0.4% (n = 4,000) | AID 624114, 2012;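 active means calcium fluorescence ratio, averaged over duplicates, at least 3 SD of the buffer-well ratio, meaning a nonspecific response in receptor-free cells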;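 further: untransfected parental HEK293 lacking MrgX1 used as counterscreen for MrgX1 allosteric activators; fluorescence change taken during the second addition on a kinetic imager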
HEK293 Ca cntr2 – calcium response in parental HEK293 cells, primary screen, counter-screen for MrgX1 agonist project, cell-based, Fluo-4 calcium flux, duplicate, agonist mode. Fluo-4 calcium fluorescence (FDSS); active compounds read high. shares compounds with MrgX1 antag. actives 8.7% (n = 4,000). fluorescence ratio F(max-min)/F0 at 10 µM;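 active means calcium fluorescence ratio at least three times the spread of buffer wells, meaning a non-specific response in parental cells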
The depositor's hits bear a star; i = inactive; · = no result shown. Sampled rows, rich in hits. Any-hit rate of the full collection: about 3.5%.

SMILES	MrgX1 allo act	MrgX1 agonist	MrgX1 antag	RGS4 block	RGS4 act	MrgX1 ant reconf	HEK293 Ca flux	HEK293 Ca counter	HEK293 Ca cntr2
COc1ccc(Cl)cc1C(=O)Nc1ccc(CN2CCCCC2)cc1	i	i	i	i	i	·	·	·	·
Cn1ccnc1SCC(=O)Nc1ccc(Br)cc1C(F)(F)F	i	i	-5.9*	i	i	i	i	i	i
CCCCc1ccc(NC(=O)CSc2nc3ncccc3[nH]2)cc1	i	i	-5.7*	i	i	i	i	i	i
c1ccc(Nc2nc(NCC3CCCO3)c3ccccc3n2)cc1 (stereo not drawn)	i	i	-5.1*	i	i	38%*	i	i	i
CC(C)CN(C(=O)c1ccco1)C1CCS(=O)(=O)C1 (stereo not drawn)	i	i	-4.9*	i	i	i	i	i	i
Cc1nc2c(F)c(F)c(C(F)(F)F)c(F)c2[nH]1	i	i	i	i	i	·	·	·	·
Cc1ccc(S(=O)(=O)/N=c2\scc(C)n2C)cc1	i	i	-5.5*	i	i	i	i	i	i
O=C(CS(=O)(=O)Cc1ccccc1)NCc1ccco1	i	i	i	i	i	·	·	·	·
Cc1ccc(-n2c(Cl)c(Cl)[nH]c(=O)c2=O)cc1	i	i	i	i	i	·	·	·	·
NC(=O)c1ccsc1NC(=O)COC(=O)Cc1cccc2ccccc12	i	i	-6.8*	i	i	42%*	i	i	i
CCOC(=O)c1c(NC(=O)OC)sc(C(=O)N(CC)CC)c1C	i	i	-4.7*	i	i	i	i	i	i
COc1cc(NC(=O)c2ccco2)c(OC)cc1NC(=O)Nc1ccccc1Cl	i	i	-5.9*	i	i	i	i	i	i
O=C(Nc1ccccc1)c1ccccc1NC(=O)C1CCCCC1	i	i	i	i	i	·	·	·	·
CCOC(=O)c1c(NC(C)=O)sc2c(OC)c(Br)ccc12	i	i	i	i	i	·	·	·	·
CN(N)c1nc(C(F)(F)F)nc2ccccc12	i	i	i	i	i	·	·	·	·
CCOc1c2ccoc2nc2c(OC)c(OC)ccc12	i	i	-5.7*	i	i	i	i	i	i
COc1ccccc1NC(=O)c1ccc(-n2cncn2)nc1	i	i	-5.2*	i	i	78%*	i	i	i
CC(C)(C)c1cccc(Oc2nn[nH]n2)c1	i	i	-6.9*	i	i	i	i	i	i
COC(=O)c1ccc(C23CC4(C2)[C@H](CN(C)[C@@H]4c2ccccc2)C3c2ccccc2)cc1 (stereo partly drawn)	i	i	i	i	i	·	·	·	·
COc1ccccc1-c1nnc(SCC(=O)OC(C)C)o1	i	i	-6.6*	i	i	i	i	i	i
Cc1ncc(CN2CCCC(C(=O)Nc3ccc(-c4cscn4)cc3)C2)cn1 (stereo not drawn)	i	i	i	i	i	·	·	·	·
N#Cc1c(-c2ccc(Br)cc2)nc2n(c1=O)CCCS2	i	i	i	i	i	·	·	·	·
COc1cccc(COc2ccc3c(C)c(Cc4ccccc4)c(=O)oc3c2)c1	i	i	-6.3*	i	i	i	i	i	i
CC1(C)CC(CC(=O)O)(c2ccc(F)cc2)CCO1 (stereo not drawn)	i	i	-6*	i	i	i	i	i	i
CCSc1nsc(NC(=O)Nc2cccc(F)c2)n1	i	i	-7.4*	i	i	78%*	i	i	i
SMILES	MrgX1 allo act	MrgX1 agonist	MrgX1 antag	RGS4 block	RGS4 act	MrgX1 ant reconf	HEK293 Ca flux	HEK293 Ca counter	HEK293 Ca cntr2
CC1CCCN(C(=O)CN2C(=O)c3ccccc3C2=O)C1 (stereo not drawn)	i	i	i	i	i	·	·	·	·
CCOC(=O)c1cnc(Nc2nc3ccccc3o2)nc1CSc1nnc(C)s1	i	i	-5.3*	i	i	i	i	i	i
CS(=O)(=O)N1CCC(Oc2ccccc2C(=O)N2CCCCC2CO)CC1 (stereo not drawn)	i	i	-4.6*	i	i	i	i	i	i
CC(C)C(c1nnnn1C1CCCC1)N1CCCc2ccccc21 (stereo not drawn)	i	i	-6.1*	i	i	i	i	i	i
Cc1nc2ccccc2c(=O)n1-c1ccc(F)c(NS(=O)(=O)c2ccccc2F)c1	i	i	i	i	i	·	·	·	·
Cn1cc(CC(=O)Nc2cccc(C#N)c2)c2ccccc21	i	i	-4.6*	i	i	i	i	i	i
COc1cc(SC)ccc1C(=O)Nc1c(C)cccc1C	i	i	i	i	i	·	·	·	·
Cc1cc(C(=O)COC(=O)c2ccc3c(c2)NC(=O)CS3)c(C)n1CC1CCCO1 (stereo not drawn)	i	i	-5.9*	i	i	i	i	i	i
Cc1ccccc1Nc1nnc(SCC2CCCCO2)s1 (stereo not drawn)	i	i	i	i	i	·	·	·	·
CCOC(=O)CN1C(=O)CN(c2ccc(C)cc2)C1=O	i	i	-5*	i	i	i	i	i	i
COCc1ccc(C(=O)N(C)CC2CCCN(CCc3ccc(Cl)cc3)C2)o1 (stereo not drawn)	i	i	i	i	i	·	·	·	·
C=CCNC(=O)c1ccncc1	i	i	i	i	i	·	·	·	·
